Data on 19 compounds can be found in ChEMBL document CHEMBL1134663, “Investigation of 5-nitrofuran derivatives: synthesis, antibacterial activity, and quantitative structure-activity relationships” (J Med Chem, 2001).

Assay [1] relates to Staphylococcus aureus. Nature of the assay: Activity against gram-positive Staphylococcus aureus strain ATCC 25923 bacteria. The class given is functional, organism-based. Particulars: read-out: Log 1/IC50 (converted). An outline of the steps: (§1)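 Sequential broth macrodilution. S. aureus was grown in TSB at 37 °C and C. crescentus in PYE (peptone, yeast extract, 0.8 mM MgSO4, 0.5 mM CaCl2) at 30 °C. Inoculum was an 8 h exponential culture diluted to about 2 × 10^5 bacteria/mL and added 1:1 to 2-fold serial dilutions. Incubation was 12 h (S. aureus) or 20 h (C. crescentus). Growth was read at A600, and the 50% growth inhibition concentration is reported as log(1/IC50), µmol/mL.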

Assay [2] deals with Caulobacter vibrioides. Nature of the assay: Compound was tested against gram-negative Caulobacter crescentus, strain NA 1000 bacteria. The class given is functional, organism-based. Particulars: read-out: Log 1/IC50 (converted). The essentials: as §1

Structures are written as SMILES.

Consider `N#Cc1ccc2c(c1)C(=O)/C(=C/c1ccc([N+](=O)[O-])o1)O2`, for which the IC50 was 3.16 mM in assay [1] and 4.57 mM in assay [2].

On to `CC(=O)Oc1ccc(Cl)cc1C(=O)/C=C/c1ccc([N+](=O)[O-])o1`, for which the IC50 is 10 mM in assay [1] and 50.1 mM in assay [2].

In the case of `CCc1ccc(OC(C)=O)c(C(=O)/C=C/c2ccc([N+](=O)[O-])o2)c1`, the IC50 in assay [1] is 3.98 mM.

As to `COc1ccc2c(c1)C(=O)/C(=C/c1ccc([N+](=O)[O-])o1)O2`, the IC50 is 0.151 mM in assay [1] and 1.05 mM in assay [2].

On to `O=C(/C=C/c1ccc([N+](=O)[O-])o1)c1cc(Cl)ccc1O`, for which the IC50 in assay [1] was 11.7 mM.

As for `CCc1ccc(O)c(C(=O)/C=C/c2ccc([N+](=O)[O-])o2)c1`, the IC50 in assay [1] is 15.8 mM.

For `Cc1ccc2c(c1)C(=O)/C(=C/c1ccc([N+](=O)[O-])o1)O2`, the results for the IC50 in assay [1] and in assay [2] were 0.115 mM and 1.26 mM, respectively.

Consider `CC(=O)Oc1ccccc1C(=O)/C=C/c1ccc([N+](=O)[O-])o1`, for which the IC50 is 6.92 mM in assay [1] and 42.7 mM in assay [2].

Take `CCCc1ccc2c(c1)C(=O)/C(=C/c1ccc([N+](=O)[O-])o1)O2`: the IC50 in assay [1] was 0.447 mM; in assay [2], 3.09 mM.

For the compound `CCc1ccc2c(c1)C(=O)/C(=C/c1ccc([N+](=O)[O-])o1)O2`, the IC50 in assay [1] is 0.447 mM; in assay [2], 2.75 mM.

Take `O=C(/C=C/c1ccc([N+](=O)[O-])o1)c1ccccc1O`: the values for the IC50 in assay [1] and in assay [2] were 7.24 mM and 64.6 mM, respectively.

For `CC(=O)Oc1ccc(C)cc1C(=O)/C=C/c1ccc([N+](=O)[O-])o1`, the IC50 in assay [1] was 4.79 mM.

`O=C1/C(=C/c2ccc([N+](=O)[O-])o2)Oc2ccccc21`: the IC50 in assay [1] is 0.302 mM; in assay [2], 1.29 mM.

As for `Cc1ccc(O)c(C(=O)/C=C/c2ccc([N+](=O)[O-])o2)c1`, in assay [1], the IC50 is 6.61 mM.

Consider `O=C(/C=C/c1ccc([N+](=O)[O-])o1)c1cc([N+](=O)[O-])ccc1O`, for which the IC50 was 17 mM in assay [1] and 14.8 mM in assay [2].

Consider `O=C1/C(=C/c2ccc([N+](=O)[O-])o2)Oc2ccc(Br)cc21`, for which the IC50 in assay [1] was 0.661 mM; in assay [2], 3.16 mM.

Take `CC(=O)Oc1ccc([N+](=O)[O-])cc1C(=O)/C=C/c1ccc([N+](=O)[O-])o1`: the IC50 was 16.2 mM in assay [1] and 14.8 mM in assay [2].

With `O=C1/C(=C/c2ccc([N+](=O)[O-])o2)Oc2ccc(Cl)cc21`, the results for the IC50 in assay [1] and in assay [2] were 0.575 mM and 5.25 mM, respectively.

As for `O=C1/C(=C/c2ccc([N+](=O)[O-])o2)Oc2ccc([N+](=O)[O-])cc21`, the IC50 in assay [1] was 3.98 mM; in assay [2], 11.7 mM.
